Calls of active or inactive are those of the source. The calls are words filed in the database; no cut-off is given here.
What was measured:
[1] = Unbound brain concentration in CD-1 mouse at 1 mg/kg, sc measured after 2 hrs by LC-MS/MS analysis; type: ADME, organism-based; conditions: in vivo
[2] = Unbound plasma concentration in CD-1 mouse at 10 mg/kg, sc measured after 2 hrs by LC-MS/MS analysis; type: ADME, organism-based; conditions: in vivo
[3] = Toxicity in male Beagle dog assessed as increase in maximum systolic left ventricular pressure at 3 mg/kg, po observed up to 9 hrs post last dose by telemetry; type: organism-based, Canis lupus familiaris; conditions: in vivo
How it was run: (§1)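 Crossover telemetry study in dogs at three oral doses (0.3, 1 and 3 mg/kg), N=4. Endpoints were blood pressure, maximum systolic left ventricular pressure, LV +dP/dt max, activity, heart rate, and RR, QT and QTc intervals, followed up to 9 h post dose.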

Rattus norvegicus = assay: Reversal of scopolamine-induced spatial learning in Wistar rat model at 0.32 mg/kg, po administered 15 min before training followed by 30 mins later administration with scopolamine measured after 24 hrs by Morris water maze test
[4] = fCmax in rat at 15 mg/kg, po administered for 14 days; type: ADME, organism-based; conditions: in vivo, 336 h, time 14 day
How it was run: (§2)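 2-week repeat oral dosing in rats, 0.5% methylcellulose formulation; N=4/sex/dose; doses 3, 10, 30 (males)/15 (females) mg/kg; unbound exposures reported per dose and sex.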

[5] = biological target: T1, Muscarinic acetylcholine receptor M1 (Homo sapiens, UniProt P11229); assay: Partial agonist activity at muscarinic M1 receptor (unknown origin) assessed as recruitment of beta-arrestin by Path Hunter assay; type: cell-based, CHO
T1 sequence (P11229 whole entry): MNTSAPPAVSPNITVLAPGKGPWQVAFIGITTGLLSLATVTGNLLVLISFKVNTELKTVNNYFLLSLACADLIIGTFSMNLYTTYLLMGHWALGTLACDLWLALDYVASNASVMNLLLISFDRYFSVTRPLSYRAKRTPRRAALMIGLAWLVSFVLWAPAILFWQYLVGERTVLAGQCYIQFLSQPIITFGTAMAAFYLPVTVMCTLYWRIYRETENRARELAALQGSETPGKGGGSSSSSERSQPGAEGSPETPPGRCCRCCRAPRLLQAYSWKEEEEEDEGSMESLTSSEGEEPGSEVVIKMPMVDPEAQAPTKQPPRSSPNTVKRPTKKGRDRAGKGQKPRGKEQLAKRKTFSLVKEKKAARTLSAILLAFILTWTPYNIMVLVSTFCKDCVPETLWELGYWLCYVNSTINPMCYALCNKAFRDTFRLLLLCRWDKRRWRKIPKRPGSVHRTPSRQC

[6] = Unbound brain concentration in scopolamine-induced Wistar rat model at 0.32 mg/kg, po measured after 1 hr; type: ADME, organism-based; conditions: in vivo
[7] = fCmax in dog at 0.3 mg/kg, po measured after 4 hrs using spray-dried dispersion formulation; type: ADME, organism-based, Canis lupus familiaris; conditions: in vivo
How it was run: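 Dogs from the crossover cardiovascular telemetry study (N=4), dosed orally at 0.3, 1 and 3 mg/kg; unbound Cmax extrapolated from 4 h post-dose in-life plasma samples.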

[8] = Half life in dog at 0.5 mg/kg, po or 0.1 mg/kg, iv; type: ADME, organism-based, Canis lupus familiaris; conditions: in vivo
[9] = Positive allosteric modulation of muscarinic M2/M3 receptor in Hartley guinea pig ileum assessed as increase in donepezil-induced stimulation of contraction; type: tissue-based; conditions: Cavia porcellus
How it was run: (§3)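 PAM mode used guinea pig ileum in a tissue bath. Contraction concentration–response curves were run in the presence of an EC20 of donepezil, with or without atropine.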

[10] = fAUC (0 to 24 hrs) in rat at 30 mg/kg, po administered for 14 days; type: ADME, organism-based; conditions: in vivo, 336 h, time 14 day; how it was run: as §2
Mus musculus = assay: Reversal of amphetamine-induced hyperlocomotion in C57BL/6J mouse at 1 mg/kg, sc incubated for 30 mins followed by addition of amphetamine measured after 90 mins; type: functional, organism-based; conditions: time 120.0 min
How it was run: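 The compound was given sc as a solution in 5/15/80 DMSO/Solutol/water, and amphetamine-induced locomotor activity was compared with vehicle. Plasma and brain exposure came from a satellite group (N=2/dose) sampled at 1 h after the same dosing.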

[11] = Ratio of AUC in C57BL/6 mouse brain to plasma at 1 mg/kg, sc; type: ADME, organism-based; conditions: brain and plasma, read-out: Ratio AUC
[12] = Ratio of AUC in dog brain to fAUC in dog plasma; type: ADME, cell-free, Canis lupus familiaris; conditions: in vivo
[13] = Toxicity in male Beagle dog assessed as effect on heart rate at 3 mg/kg, po observed upto 9 hrs post last dose by telemetry; type: organism-based, Canis lupus familiaris; conditions: in vivo; how it was run: as §1
[14] = Positive allosteric modulation of muscarinic M2/M3 receptor in Hartley guinea pig ileum assessed as increase in donepezil-induced stimulation of contraction in presence of mAChR antagonist atropine; type: tissue-based, Cavia porcellus; how it was run: as §3
[15] = fAUC (0 to 24 hrs) in rat at 10 mg/kg, po administered for 14 days; type: ADME, organism-based; conditions: in vivo, 336 h, time 14 day; how it was run: as §2
[16] = Unbound plasma concentration in amphetamine-induced C57BL/6J mouse model of hyperlocomotion at 0.32 mg/kg, sc measured after 1 hr; type: ADME, organism-based; conditions: in vivo
How it was run: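 Satellite PK animals from the mouse aLMA study, N=2/dose. Dosed subcutaneously with a solution in 5/15/80 DMSO/Solutol/water. Plasma and brain were sampled at T = 1 h.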

[17] = Ratio of fAUC in C57BL/6 mouse brain to plasma; type: ADME, cell-free; conditions: brain and plasma, read-out: Ratio AUC
[18] = biological target: T1, Muscarinic acetylcholine receptor M1; assay: Positive allosteric modulation of muscarinic M1 receptor (unknown origin) assessed as increase in Ach-induced recruitment of beta-arrestin by Path Hunter assay; type: cell-based, CHO
[19] = Toxicity in rat assessed as increase in food intake at 10 mg/kg, po administered for 14 days; type: organism-based; conditions: in vivo, 336 h, time 14 day
How it was run: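 Two-week repeat-dose toxicity study in rats. Oral dosing in 0.5% methylcellulose at 3, 10, 30 (males)/15 (females) mg/kg, N=4/sex/dose. Food intake, body weight gain and histopathology were assessed.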

[20] = biological target: Muscarinic acetylcholine receptor M3 (Homo sapiens, UniProt P20309); assay: Agonist activity at human recombinant muscarinic M3 receptor stably expressed in CHO cells assessed as increase in intracellular calcium level up to 10 uM incubated for 10 mins by Fluo-8AM dye based FLIPR TETRA method; type: cell-based
Chain of Muscarinic acetylcholine receptor M3 (P20309 whole entry): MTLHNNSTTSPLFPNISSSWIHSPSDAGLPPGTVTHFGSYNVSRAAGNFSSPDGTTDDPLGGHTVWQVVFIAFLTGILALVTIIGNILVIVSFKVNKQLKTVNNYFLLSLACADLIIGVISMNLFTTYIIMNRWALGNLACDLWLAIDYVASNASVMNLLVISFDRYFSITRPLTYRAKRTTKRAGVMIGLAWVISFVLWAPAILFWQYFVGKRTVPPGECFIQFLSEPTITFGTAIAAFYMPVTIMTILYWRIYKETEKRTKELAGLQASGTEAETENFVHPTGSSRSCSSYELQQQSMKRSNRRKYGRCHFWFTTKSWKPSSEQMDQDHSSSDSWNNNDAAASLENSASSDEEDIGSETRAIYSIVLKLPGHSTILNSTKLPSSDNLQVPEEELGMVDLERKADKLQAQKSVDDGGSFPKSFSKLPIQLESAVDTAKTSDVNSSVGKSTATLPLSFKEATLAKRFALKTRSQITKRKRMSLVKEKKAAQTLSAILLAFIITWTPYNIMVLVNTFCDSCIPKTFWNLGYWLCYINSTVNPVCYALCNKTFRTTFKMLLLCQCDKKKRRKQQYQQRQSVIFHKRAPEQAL

[21] = Unbound brain concentration in […] in Sprague-Dawley rat model at 1 mg/kg, sc measured after 1.67 hrs; type: ADME, organism-based; conditions: in vivo
How it was run: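 Randomly selected animals (N=2/dose) at the end of the rat PPI study, T = 1.67 h. Dosed subcutaneously as a suspension in 0.5% methylcellulose in water. Plasma and brain concentrations were averaged.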

[22] = Fraction unbound in Beagle dog plasma; type: ADME, Canis lupus familiaris
[23] = Fraction unbound in Wistar Han rat plasma; type: ADME

- Drug uptake(free) [1]: 14.3 nM
- Cp(f) [2]: 574 nM
- fCmax [4]: 708 nM
- EC50 [5]: 3.9 µM
- Drug uptake(free) [6]: 1.3 nM
- fCmax [7]: 41 nM
- half-life [8]: 5.17 h
- EC50 [9]: 0.082 µM
- fAUC [10]: 13.211 µM·h
- Kp [11]: 0.2
- Ratio AUC [12]: 0.6
- Activity [14]: Not Active
- fAUC [15]: 5.739 µM·h
- Cp(f) [16]: 23.4 nM
- Kp uu [17]: 0.34
- EC50 [18]: 0.365 µM
- Activity [20]: Not Active
- Drug uptake(free) [21]: 17.4 nM
- Fu [22]: 8.1%
- Fu [23]: 4.3%
SMILES: Cc1cnc(C(=O)N[C@H]2CCOC[C@@H]2O)cc1Cc1ccc(-c2cscn2)cc1
- Activity [3]: Toxic
- Activity (Rattus norvegicus): Active
- Activity (Mus musculus): Active
- Activity [13]: 25 bpm
- Activity [19]: Non-Toxic

Source: ChEMBL document CHEMBL4715734, “Discovery of the Potent and Selective M1 PAM-Agonist N-[(3R,4S)-3-Hydroxytetrahydro-2H-pyran-4-yl]-5-methyl-4-[4-(1,3-thiazol-4-yl)benzyl]pyridine-2-carboxamide (PF-06767832): Evaluation of Efficacy and Cholinergic Side Effects” (J Med Chem, 2016)
